The IC50 is the concentration that gives 50% inhibition. High values mean weaker potency, low ones greater potency.

The values below come from ChEMBL document CHEMBL1124049, “Synthesis and biological characterization of pyridohomotropanes. Structure-activity relationships of conformationally restricted nicotinoids” (J Med Chem, 1988).

The species named for assay [1] is Rattus norvegicus. The experiment in a line: Effective dose required to produce prostration after injection into rat's fourth ventricle. The assay is classed as functional. The method in brief: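 Rats given various doses into the fourth ventricle through chronically implanted cannulae, in 1 μL. Prostration of the limbs was scored, from hind-limb prostration with forelimb weakness up to prostration of all four limbs.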

Assay [2] concerns the target T1, Acetylcholine receptor (Torpedo californica, UniProt P02710+P02712+P02714+P02718). Briefly: Inhibition of [3H]MCC binding to torpedo electroplax membranes. The method in brief: (§1)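 Membranes from whole rat brain or Torpedo electric organ, homogenized in 30 volumes 0.05 M NaH2PO4 pH 7.0 and spun at 50000g for 30 min. Each tube held 2 mg brain protein or 1 mg electric organ protein, 1 × 10⁻⁹ M radioligand (final), and varied agent concentrations in 0.05 M NaPO4 pH 7.0.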

The species entered for assay [3] is Rattus norvegicus. The experiment in a line: Potency for prostration assay, relative to PHT. The assay is classed as functional.
In assay [4] the target is Neuronal acetylcholine receptor. Briefly: Inhibition of [3H]MCC binding to rat brain membranes. The class given is cell membranes, Membrane. The method in brief: as §1
For assay [5] the target is unchanged. The experiment in a line: Inhibition of (-)-[3H]nicotine binding to rat brain membranes. The assay is classed as cell membranes, Membrane. The method in brief:
as §1

The target of assay [6] is T1, Acetylcholine receptor. Briefly: inhibition of (-)-[3H]nicotine binding to torpedo electroplax membranes. The method in brief:
as §1

T1 sequence (P02710 whole entry): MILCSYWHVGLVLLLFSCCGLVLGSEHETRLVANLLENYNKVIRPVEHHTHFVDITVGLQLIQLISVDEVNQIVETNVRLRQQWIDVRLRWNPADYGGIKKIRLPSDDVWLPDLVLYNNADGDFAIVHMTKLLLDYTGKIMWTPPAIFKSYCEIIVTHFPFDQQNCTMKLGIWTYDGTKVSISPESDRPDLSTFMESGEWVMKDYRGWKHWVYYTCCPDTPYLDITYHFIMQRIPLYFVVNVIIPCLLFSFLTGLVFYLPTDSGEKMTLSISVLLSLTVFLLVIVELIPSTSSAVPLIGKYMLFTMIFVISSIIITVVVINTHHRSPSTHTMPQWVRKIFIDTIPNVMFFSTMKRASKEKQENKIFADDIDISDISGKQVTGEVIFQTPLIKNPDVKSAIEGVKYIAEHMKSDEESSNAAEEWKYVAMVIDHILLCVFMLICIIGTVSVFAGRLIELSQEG
T1 sequence (P02712 whole entry): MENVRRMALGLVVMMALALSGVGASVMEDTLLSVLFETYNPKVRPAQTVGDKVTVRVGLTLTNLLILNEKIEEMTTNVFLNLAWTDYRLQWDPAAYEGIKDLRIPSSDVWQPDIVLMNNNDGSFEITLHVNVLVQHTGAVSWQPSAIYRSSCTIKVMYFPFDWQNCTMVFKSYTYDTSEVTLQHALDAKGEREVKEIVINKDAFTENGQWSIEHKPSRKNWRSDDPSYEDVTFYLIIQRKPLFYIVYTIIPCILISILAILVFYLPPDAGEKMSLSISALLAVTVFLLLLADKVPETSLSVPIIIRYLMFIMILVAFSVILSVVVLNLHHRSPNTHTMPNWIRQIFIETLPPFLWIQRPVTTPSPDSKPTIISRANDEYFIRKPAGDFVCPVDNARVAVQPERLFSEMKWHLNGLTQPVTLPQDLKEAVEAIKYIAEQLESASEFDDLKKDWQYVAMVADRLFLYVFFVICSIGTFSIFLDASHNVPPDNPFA
T1 sequence (P02718 whole entry): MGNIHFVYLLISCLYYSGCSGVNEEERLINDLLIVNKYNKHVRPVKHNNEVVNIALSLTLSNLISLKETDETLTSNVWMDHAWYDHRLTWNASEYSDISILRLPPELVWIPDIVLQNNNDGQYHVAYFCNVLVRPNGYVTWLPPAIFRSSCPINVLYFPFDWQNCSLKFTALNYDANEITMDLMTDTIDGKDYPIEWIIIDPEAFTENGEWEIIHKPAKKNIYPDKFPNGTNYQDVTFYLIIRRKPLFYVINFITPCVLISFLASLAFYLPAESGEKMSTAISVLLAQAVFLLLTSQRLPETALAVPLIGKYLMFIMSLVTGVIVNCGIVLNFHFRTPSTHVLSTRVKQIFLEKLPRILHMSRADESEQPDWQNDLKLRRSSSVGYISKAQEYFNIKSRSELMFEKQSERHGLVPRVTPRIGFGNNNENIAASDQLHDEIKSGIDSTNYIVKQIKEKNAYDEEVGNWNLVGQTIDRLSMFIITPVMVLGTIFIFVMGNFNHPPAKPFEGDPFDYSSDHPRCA
T1 sequence (P02714 whole entry): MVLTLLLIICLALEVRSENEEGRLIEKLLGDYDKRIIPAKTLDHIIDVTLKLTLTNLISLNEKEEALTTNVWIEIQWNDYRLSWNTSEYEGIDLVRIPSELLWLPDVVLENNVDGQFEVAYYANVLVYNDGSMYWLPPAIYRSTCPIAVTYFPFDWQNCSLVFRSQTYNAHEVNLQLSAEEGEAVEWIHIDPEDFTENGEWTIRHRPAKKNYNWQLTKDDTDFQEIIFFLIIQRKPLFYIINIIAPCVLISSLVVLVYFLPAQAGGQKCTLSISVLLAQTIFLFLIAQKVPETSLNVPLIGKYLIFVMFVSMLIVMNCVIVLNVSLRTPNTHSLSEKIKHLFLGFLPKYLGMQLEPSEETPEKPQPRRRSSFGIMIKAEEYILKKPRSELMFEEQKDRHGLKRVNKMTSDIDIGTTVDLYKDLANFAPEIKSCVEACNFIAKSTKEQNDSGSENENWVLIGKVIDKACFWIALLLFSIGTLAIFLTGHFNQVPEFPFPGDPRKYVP

Take `c1cc2c(cn1)C1CCC(CC2)N1` (centres undefined): in the assay listed under Rattus norvegicus [1], the ED50 was 10 nmol. The IC50 came out at 0.1 nM at Acetylcholine receptor [2], 10 nM in assay [4], 5 nM in assay [5] and 1 nM at Acetylcholine receptor [6]. In addition, in the assay listed under Rattus norvegicus [3], the Relative potency is listed as 1.

On to `CN1CCC[C@H]1c1cccnc1` [NICOTINE], for which the ED50 in the assay listed under Rattus norvegicus [1] was 10 nmol. The half-inhibitory concentration (IC50) at Acetylcholine receptor [2] amounted to 1 nM; on Acetylcholine receptor [6], 4 nM.

On to `CN1C2CCc3ccncc3C1CC2` (centres undefined), for which the ED50 in the assay filed under Rattus norvegicus [1] worked out at 500 nmol. Moreover, the IC50 at Acetylcholine receptor [2] turned out to be 2000 nM; in assay [4], 3000 nM; in assay [5], 1000 nM; on Acetylcholine receptor [6] it was 800 nM. Besides, the Relative potency in the assay filed under Rattus norvegicus [3] is 0.02.

On to `c1cncc([C@@H]2CCCN2)c1` [NORNICOTINE], for which, in the assay filed under Rattus norvegicus [1], the ED50 worked out at 75 nmol. The half-maximal inhibitory concentration (IC50) at Acetylcholine receptor [2] was 300 nM; on Acetylcholine receptor [6] it was 100 nM.

`Cc1nccc2c1C1CCC(CC2)N1` (centres undefined) registered an ED50 in the assay listed under Rattus norvegicus [1] of 500 nmol. In addition, the half-maximal inhibitory concentration (IC50) at Acetylcholine receptor [2] turned out to be 300 nM; in assay [4], 700 nM; in assay [5], 900 nM; on Acetylcholine receptor [6], 300 nM. In addition, the Relative potency in the assay listed under Rattus norvegicus [3] worked out at 0.02.
